An excerpt weighted towards active compounds, which were near 4.7% of everything screened.
Mdm2 MdmX PPI: disrupts the human Mdm2-MdmX interaction. O15151+Q00987. SaOS-2 split-luciferase Mdm2/MdmX complementation, luminescence. inhibition, % at 8 µM. hit rate 3% among 330,000. AID 485346;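 active means inhibition of at least 50% at 8 µM in the primary screen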
697 NFkB inh: lowers PMA/ionomycin-induced NF-kB signal in 697 B cells; inhibition, % at 4 µM; 697 B-cell NF-kB luciferase reporter, 16 h; hit rate 0.33% among 330,000; in the data active means inhibition above about 35%
VIM-2 inh: blocks Pseudomonas aeruginosa VIM-2 metallo-beta-lactamase | purified VIM-2, nitrocefin hydrolysis, epi-absorbance fluorescence | inhibition, % at 5.6 µM | hit rate 0.89% among 290,000 | AID 1527;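 active means inhibition above the mean of all tested compounds plus 3 SD, cutoff set per screening run, cut at about 7.5% in these data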;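 further: red hydrolysis product quenches plate fluorescence so inhibitors raise well fluorescence; 0% = enzyme with DMSO and 100% = DMSO without enzyme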
Jurkat NFkB inh: inhibitors of the PMA/ionomycin-induced NF-kB reporter in Jurkat cells | PMA/ionomycin-induced NF-kB luciferase reporter, luminescence | inhibition, % at 4 µM | hit rate 0.53% among 330,000 | AID 435003; in the data active means inhibition above about 50%
IMP-1 inhibitor: inhibitors of Pseudomonas aeruginosa IMP-1 metallo-beta-lactamase. purified IMP-1, nitrocefin hydrolysis, epi-absorbance fluorescence. inhibition, % at 5.6 µM. hit rate 0.45% among 290,000;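 active means inhibition above the mean plus 3 SD of all compounds in the same screening run, cut at about 4.5% in these data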;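 further: 0% = IMP-1 with DMSO and 100% = DMSO wells lacking enzyme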
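Material – recombinant IMP-1 enzyme, purified · Amount – IMP-1 0.2 nM before substrate addition · Medium – HEPES buffer pH 7.1 with ZnSO4 and Brij 35 · Timing – 25 °C, 15 min preincubation, 25 min reaction · Measured by – plate fluorescence quenching by hydrolysis product, ex 480/em 530 nm · Read-out – percent enzyme inhibition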
aSyn 5UTR inh: 5' untranslated region of α-synuclein, MLPCN primary screen. alpha-synuclein 5'UTR reporter, inhibitor activity. inhibition, % (tested at 7.5 µM). hit rate 0.82% among 300,000; in the data active means inhibition above about 60%;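 further: H4 neuroglioblastoma cells stably carrying SNCA 5'UTR luciferase fusion; 0% = DMSO wells and 100% = positive control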
Mdm2 MdmX conf: human Mdm2/MdmX binding inhibition, confirmed; shares compounds with Mdm2 MdmX PPI; luminescent assay; inhibition, % at 8 µM; hit rate 55% among 10,000; AID 489028; in the data active means inhibition above about 40%
Full FLuc ctr: full-length luciferase inhibition in Mdm2/MdmX counter-screen; inhibition, % at 8 µM; shares compounds with Mdm2 MdmX PPI; SaOS-2 full-length luciferase counterscreen, luminescence; AID 504607; hit rate 77% among 6,200;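 active means mean inhibition at 8 µM reaching about 37%, which flags the compound as non-specific, limit read from the data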;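 further: p53-null SaOS-2 cells with luciferase driven by a doxycycline-inducible promoter; compound on cells about two nights before reading with doxycycline added after day one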
* marks the source's active call; other numbers are inactive results.

Results for CC(C)c1ccc(N2C(=O)NC(=O)/C(=C\C=C\c3ccco3)C2=O)cc1 ?
Mdm2 MdmX PPI: 56*; 697 NFkB inh: -20; VIM-2 inh: 0; Jurkat NFkB inh: 5; IMP-1 inhibitor: -3; aSyn 5UTR inh: -70; Mdm2 MdmX conf: 22

What do the screens show for `COC(=O)C1=C(c2ccc(OCc3ccccc3)cc2)C[C@@H]2CC[C@H]1N2C(=O)NC1CCN(Cc2ccccc2)CC1`?
Mdm2 MdmX PPI: 85*; 697 NFkB inh: -9; Jurkat NFkB inh: 22; Mdm2 MdmX conf: 54*; Full FLuc ctr: 62*

What do the screens show for `COC12C(COC(N)=O)C3=C(C(=O)C(C)=C(N)C3=O)N1CC1C2N1C` (configuration not stated)?
Mdm2 MdmX PPI: 74*; 697 NFkB inh: 30; VIM-2 inh: -4; Jurkat NFkB inh: 16; IMP-1 inhibitor: -4; aSyn 5UTR inh: -3; Mdm2 MdmX conf: 39

What do the screens show for `Cc1[nH]c2ccc(OC(F)(F)F)cc2c1CCNCc1ccc(Cl)cc1`?
Mdm2 MdmX PPI: 83*; 697 NFkB inh: 6; VIM-2 inh: -2; Jurkat NFkB inh: 19; IMP-1 inhibitor: -2; aSyn 5UTR inh: 18; Mdm2 MdmX conf: 51*; Full FLuc ctr: 48*

How did COc1cc(/C=C/C(=O)c2c(O)n(CCc3ccccc3)c(=O)[nH]c2=O)ccc1O do in these assays?
Mdm2 MdmX PPI: 53*; 697 NFkB inh: -20; VIM-2 inh: -3; Jurkat NFkB inh: -5; IMP-1 inhibitor: 0; aSyn 5UTR inh: -69; Mdm2 MdmX conf: 46*; Full FLuc ctr: 48*

Results for Cc1cc(O)c2c(c1)C(=O)C13C(=C2O)C(=O)[C@H]2[C@@H](O)[C@@H]1[C@H]1[C@H](O)[C@@H]3C(=O)C3=C(O)c4c(O)cc(C)cc4C(=O)C312 (some centres not stated) ?
Mdm2 MdmX PPI: 86*; 697 NFkB inh: 28; Jurkat NFkB inh: 4; Mdm2 MdmX conf: 61*; Full FLuc ctr: 30

How did COc1ccc(CCNC(=O)c2c(N)n(CCN3CCOCC3)c3nc4ccccc4nc23)cc1OC do in these assays?
Mdm2 MdmX PPI: 54*; 697 NFkB inh: -1; VIM-2 inh: 3; Jurkat NFkB inh: -7; IMP-1 inhibitor: -1; aSyn 5UTR inh: 40; Mdm2 MdmX conf: 28

What do the screens show for `CN1CCN(c2ncnc3nc[nH]c23)CC1`?
Mdm2 MdmX PPI: 31; 697 NFkB inh: 0; VIM-2 inh: -5; Jurkat NFkB inh: 0; IMP-1 inhibitor: -2; aSyn 5UTR inh: 6

How did CC[C@@]1(O)C(=O)OCc2c1cc1n(c2=O)Cc2cc3c(NC(=O)CN)cccc3nc2-1 do in these assays?
Mdm2 MdmX PPI: 84*; 697 NFkB inh: -132; VIM-2 inh: 0; Jurkat NFkB inh: 49; IMP-1 inhibitor: -1; aSyn 5UTR inh: 71*; Mdm2 MdmX conf: 79*; Full FLuc ctr: 57*

How did CCn1c(O)c(C=Nc2ccc(N3CCOCC3)cc2)c(=O)n(CC)c1=S do in these assays?
Mdm2 MdmX PPI: 30; 697 NFkB inh: 6; VIM-2 inh: -1; Jurkat NFkB inh: 17; IMP-1 inhibitor: -1; aSyn 5UTR inh: -27

Results for c1ccc2c(N3CCNCC3)nsc2c1 ?
Mdm2 MdmX PPI: 53*; 697 NFkB inh: -3; VIM-2 inh: -6; Jurkat NFkB inh: -17; IMP-1 inhibitor: -2; aSyn 5UTR inh: 44; Mdm2 MdmX conf: 64*; Full FLuc ctr: 30

What do the screens show for `COC(=O)C1=C(c2ccccc2OCc2ccccc2)C[C@@H]2CC[C@H]1N2C(=O)NCc1ccc(OC)c(OC)c1`?
Mdm2 MdmX PPI: 2; 697 NFkB inh: 12; Jurkat NFkB inh: 2

Results for COCCNC(=O)CN1C(=O)CN=C(c2ccccc2)c2ccccc21 ?
Mdm2 MdmX PPI: 0; 697 NFkB inh: 7; VIM-2 inh: -2; Jurkat NFkB inh: 8; IMP-1 inhibitor: -4; aSyn 5UTR inh: 8

How did O=c1[nH]c(=O)n(-c2ccccc2Cl)c(O)c1C=NCCN1CCCCC1 do in these assays?
Mdm2 MdmX PPI: 7; 697 NFkB inh: 16; VIM-2 inh: -1; Jurkat NFkB inh: 16; IMP-1 inhibitor: 0; aSyn 5UTR inh: -2

What do the screens show for `COc1cc2c(cc1O)C[C@H]1NCCc3cc4c(c-2c31)OCO4`?
Mdm2 MdmX PPI: 61*; 697 NFkB inh: 3; VIM-2 inh: 2; Jurkat NFkB inh: -5; IMP-1 inhibitor: -3; aSyn 5UTR inh: 44; Mdm2 MdmX conf: 39; Full FLuc ctr: 41*

Results for CCCCCSc1cc(OC)c(CCNC)cc1OC ?
Mdm2 MdmX PPI: 53*; 697 NFkB inh: -2; VIM-2 inh: -3; Jurkat NFkB inh: 18; IMP-1 inhibitor: -1; aSyn 5UTR inh: -34; Mdm2 MdmX conf: 5

Results for CCn1c(NN=O)nc2ccccc21 ?
Mdm2 MdmX PPI: 77*; 697 NFkB inh: 7; VIM-2 inh: -3; Jurkat NFkB inh: 22; IMP-1 inhibitor: -4; aSyn 5UTR inh: 74*; Mdm2 MdmX conf: 72*; Full FLuc ctr: 21

Results for CCOC(=O)c1c(C)n(Cc2ccccc2)c2ccc(OCC(O)Cn3nc(C)nc3C)cc12 (configuration not stated) ?
Mdm2 MdmX PPI: -2; 697 NFkB inh: -6; VIM-2 inh: 2; Jurkat NFkB inh: -3; IMP-1 inhibitor: -2; aSyn 5UTR inh: 29

How did CCn1c(O)c(N=Nc2ccc(S(=O)(=O)N3CCOCC3)cc2)c(=O)n(CC)c1=S do in these assays?
Mdm2 MdmX PPI: 58*; 697 NFkB inh: 19; VIM-2 inh: -1; Jurkat NFkB inh: 10; IMP-1 inhibitor: -1; aSyn 5UTR inh: -21; Mdm2 MdmX conf: 21

How did CN1C(=O)C(=Cc2ccc(OCC(=O)Nc3ccccc3)cc2)C(=O)N(C)C1=O do in these assays?
Mdm2 MdmX PPI: 10; 697 NFkB inh: 8; VIM-2 inh: 1; Jurkat NFkB inh: -62; IMP-1 inhibitor: -1; aSyn 5UTR inh: -78

Results for CCCCCCOc1ccc(CN2CCN(CC)CC2)cc1 ?
Mdm2 MdmX PPI: 25; 697 NFkB inh: -188; VIM-2 inh: -3; Jurkat NFkB inh: -127; IMP-1 inhibitor: -4; aSyn 5UTR inh: -26

What do the screens show for `CC12CN3CCN(C1)CC(C)(C3)C2=NO`?
Mdm2 MdmX PPI: 13; 697 NFkB inh: 2; VIM-2 inh: -3; Jurkat NFkB inh: -25; IMP-1 inhibitor: -5; aSyn 5UTR inh: 21

Results for O=C(CF)NC(Nc1cccc2cccnc12)C(Cl)(Cl)Cl (configuration not stated) ?
Mdm2 MdmX PPI: 6; 697 NFkB inh: 13; VIM-2 inh: -3; Jurkat NFkB inh: -3; IMP-1 inhibitor: -4; aSyn 5UTR inh: 11

How did COC(=O)C1=C(c2ccc(-c3ccccc3)c(F)c2)C[C@@H]2CC[C@H]1N2C(=O)NC1CCCCC1 do in these assays?
Mdm2 MdmX PPI: 69*; 697 NFkB inh: -13; Jurkat NFkB inh: -1; Mdm2 MdmX conf: 41*; Full FLuc ctr: 64*

Results for CCCCCn1c(=O)c(C(=O)Nc2ncccc2C)c(O)c2ccccc21 ?
Mdm2 MdmX PPI: 18; 697 NFkB inh: -23; VIM-2 inh: -4; Jurkat NFkB inh: 2; IMP-1 inhibitor: -4; aSyn 5UTR inh: 11

What do the screens show for `COc1cc(/C=C(/C)[N+](=O)[O-])ccc1OCc1ccccc1Cl`?
Mdm2 MdmX PPI: 95*; 697 NFkB inh: -15; VIM-2 inh: -4; Jurkat NFkB inh: -44; IMP-1 inhibitor: -1; aSyn 5UTR inh: -134; Mdm2 MdmX conf: 100*; Full FLuc ctr: 51*
